From publication PMC10582670 (Clinical and Translational Science, 2023)
Converted amounts (≈) assume the structure as drawn. “And” between values parts separate entries of the source, which are not always exact repeats. Equal entries are not always repeated.

Experiments:
[1] = MAD both doses, comparable between day 1 and day 14
[2] = Food effect on plasma PK; assay type: in vivo, human
Outline: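 The same healthy subjects from the 75-mg fasted single-dose cohort, after a washout of at least five half-lives, fasted 8 h, ate a high-fat breakfast within 20 min and received a single oral 75 mg dose or placebo 30 min after breakfast began. Plasma was sampled predose, through 72 h and on day 7. Concentrations were measured by LC-MS/MS (LLOQ 0.0500 ng/mL). Relative bioavailability versus fasted dosing was based on AUC and Cmax.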

[3] = Plasma pharmacokinetics after single and multiple oral doses; assay type: in vivo, human; settings: for AUC / concentration at 24 h / Cmax / Tmax / Vd/F / half-life: human, plasma, oral; for AUC: AUC0-τ; for Cmax: C max; for Vd/F: V z/F
Outline: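 Healthy adults received once-daily oral doses of 50 or 100 mg (8 active: 2 placebo) for up to 14 days, in the morning after an overnight fast of at least 8 h. Plasma was sampled after the first dose through 16 h, predose on days 2, 4 and 7, and through 72 h after the day-14 dose. Concentrations were measured by LC-MS/MS (LLOQ 0.0500 ng/mL). Parameters came from noncompartmental analysis: accumulation ratios day 14 versus day 1, CL/F as dose/AUC0-inf. Values given as geometric mean (geometric CV%).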

[4] = system: RIP1 pathway activation (CCL4 release in human whole blood); assay: Ex vivo TBZ stimulation assay of whole blood for CCL4 secretion; assay type: cell-based
Outline: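 Whole blood from healthy volunteers in the single- and multiple-ascending-dose stages, collected across the dosing periods, stimulated ex vivo to activate the RIP1-mediated necroptosis pathway; secreted CCL4 measured. Inhibition derived by normalising CCL4 levels to each subject's baseline, then adjusting to the maximum inhibition and SD per cohort. Placebo subjects were sampled in parallel.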

[5] = system: RIP1 pathway activation (CCL4 release in human whole blood); assay: PK-PD modeling; assay type: cell-based
Outline: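 CCL4 inhibition from the ex vivo stimulated whole-blood assay was related to GDC-8264 plasma concentrations measured in the same volunteers by PK-PD modelling. The model estimated the IC50 and the maximal target inhibition.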

[6] = MAD 50 mg q.d., n=5, geometric mean (geometric CV%)
[7] = MAD 100 mg q.d., n=7, geometric mean (geometric CV%)
[8] = 50 mg, MAD 50 mg q.d., Day 1, n=5, geometric mean (geometric CV%)
[9] = 50 mg, MAD 50 mg q.d., Day 14, n=5, geometric mean (geometric CV%)
[10] = 100 mg, MAD 100 mg q.d., Day 1, n=7, geometric mean (geometric CV%)
[11] = 100 mg, MAD 100 mg q.d., Day 14, n=7, geometric mean (geometric CV%)

Q: Which “Geometric mean CLr0-τ” value [1] does the source give for `O=C(c1nc2n(n1)[C@H](c1ccccc1)C[C@@H]2F)C1CC1` [GDC‐8264] here?
A: Its value is ~ 0.008 L/h.

Q: And the “effect of a high-fat meal on the PKs” value ([2]; 75 mg single dose)?
A: The value was “no significant effect”.

Q: And the “delay of median T max after a high-fat meal” value ([2]; 75 mg, compared to the fasted state)?
A: The value was 1 h.

Q: What about the CL/F ([3]; MAD 50 mg q.d., Day 14, n=5, geometric mean (geometric CV%)) of the same compound?
A: Its CL/F is 4.96 (14.1) L/h.

Q: And the “ARAUC (accumulation ratio based on AUC0-τ of day 14 versus day 1)” value [3, 6]?
A: The value was 1.39 (4.8).

Q: And the “ARCmax (accumulation ratio based on C max of day 14 versus day 1)” value [3, 6]?
A: Its value is 1.37 (18.3).

Q: What about the CL/F ([3]; MAD 100 mg q.d., Day 14, n=7, geometric mean (geometric CV%)) of the same compound?
A: Its CL/F is 4.72 (15.2) L/h.

Q: And the “ARAUC (accumulation ratio based on AUC0-τ of day 14 versus day 1)” value [3, 7]?
A: The value was 1.31 (17.7).

Q: What about the “ARCmax (accumulation ratio based on C max of day 14 versus day 1)” value [3, 7] of the same compound?
A: The value was 1.41 (27.3).

Q: What about the “day on which steady-state trough concentrations were observed” value ([3]; MAD, daily doses) of the same compound?
A: Its value is 4 days.

Q: What about the CL/F ([3]; SAD 5 mg single oral dose, fasted, n=6, geometric mean (geometric CV%)) of the same compound?
A: Its CL/F is 4.71 (10.0) L/h.

Q: What about the CL/F ([3]; SAD 25 mg single oral dose, fasted, n=6, geometric mean (geometric CV%)) of the same compound?
A: Its CL/F is 5.08 (30.3) L/h.

Q: What about the CL/F ([3]; SAD 75 mg single oral dose, fasted, n=5, geometric mean (geometric CV%)) of the same compound?
A: The CL/F was 5.70 (19.0) L/h.

Q: What about the CL/F ([3]; SAD 75 mg single oral dose, high fat meal, n=5, geometric mean (geometric CV%)) of the same compound?
A: The CL/F was 5.79 (23.2) L/h.

Q: And the CL/F ([3]; SAD 150 mg single oral dose, fasted, n=5, geometric mean (geometric CV%))?
A: The CL/F was 5.40 (18.4) L/h.

Q: What about the CL/F ([3]; SAD 225 mg single oral dose, fasted, n=6, geometric mean (geometric CV%)) of the same compound?
A: The CL/F was 4.81 (6.7) L/h.

Q: And the AUC [3, 8]?
A: Its AUC is 7270 ng·h/mL.

Q: What about the AUC [3, 9] of the same compound?
A: The AUC was 10100 ng·h/mL.

Q: What about the concentration at 24 h ([3]; 50 mg, C24, MAD 50 mg q.d., Day 1, n=5, geometric mean (geometric CV%)) of the same compound?
A: The concentration at 24 h was 151 ng/mL.

Q: What about the Cmax [3, 8] of the same compound?
A: The Cmax was 610 ng/mL.

Q: What about the Cmax [3, 9] of the same compound?
A: Its Cmax is 836 ng/mL.

Q: What about the Tmax ([3]; 50 mg, T max, MAD 50 mg q.d., Day 1, n=5, median (range)) of the same compound?
A: Its Tmax is 3 h.

Q: And the Tmax ([3]; 50 mg, T max, MAD 50 mg q.d., Day 14, n=5, median (range))?
A: Its Tmax is 2.5 h.

Q: And the Vd/F [3, 9]?
A: The Vd/F was 80.3 L.

Q: And the half-life ([3]; 50 mg, t 1/2, MAD 50 mg q.d., Day 14, n=5, geometric mean (geometric CV%))?
A: Its half-life is 11.2 h.

Q: What about the AUC [3, 10] of the same compound?
A: The AUC was 16200 ng·h/mL.

Q: What about the AUC [3, 11] of the same compound?
A: The AUC was 21200 ng·h/mL.

Q: And the concentration at 24 h ([3]; 100 mg, C24, MAD 100 mg q.d., Day 1, n=7, geometric mean (geometric CV%))?
A: Its concentration at 24 h is 342 ng/mL.

Q: And the Cmax [3, 10]?
A: The Cmax was 1180 ng/mL.

Q: And the Cmax [3, 11]?
A: The Cmax was 1660 ng/mL.

Q: And the Tmax ([3]; 100 mg, T max, MAD 100 mg q.d., Day 1, n=7, median (range))?
A: Its Tmax is 3 h.

Q: What about the Tmax ([3]; 100 mg, T max, MAD 100 mg q.d., Day 14, n=7, median (range)) of the same compound?
A: The Tmax was 2.5 h.

Q: What about the Vd/F [3, 11] of the same compound?
A: Its Vd/F is 77.4 L.

Q: What about the half-life ([3]; 100 mg, t 1/2, MAD 100 mg q.d., Day 14, n=7, geometric mean (geometric CV%)) of the same compound?
A: Its half-life is 11.4 h.

Q: And the half-life ([3]; mean half-life, tablet formulation)?
A: The half-life was 11 to 13 h.

Q: What about the half-life ([3]; mean terminal half-life, range of means across single doses) of the same compound?
A: The half-life was 10 to 13 h.

Q: What about the Tmax ([3]; median T max, SAD 5- and 25-mg doses (suspension formulation)) of the same compound?
A: Its Tmax is 1.3 to 1.9 h.

Q: And the Tmax ([3]; median T max, SAD 75-225-mg doses (tablet formulation))?
A: Its Tmax is 3 to 4 h.

Q: And the Tmax ([3]; median T max, overall, as summarised in the discussion)?
A: The Tmax was 2.5 to 4 h.

Q: What about the “accumulation ratio [AR]” value ([3]; multiple dosing q.d. up to 14 days, steady state) of the same compound?
A: The value was ~ 1.4 and 1.3–1.4.

Q: What about the “timepoint through which >90% inhibition of CCL4 was sustained” value ([4]; SAD 5- and 25-mg cohorts) of the same compound?
A: The value was no less than 48 h.

Q: And the “timepoint through which >90% inhibition of CCL4 was sustained” value ([4]; SAD 75-, 150-, and 225-mg cohorts)?
A: Its value is no less than 72 h.

Q: What about the “levels of CCL4” value ([4]; SAD 150-mg cohort, 144-h timepoint) of the same compound?
A: The value was “comparable to the placebo cohort”.

Q: And the “group mean inhibition of CCL4 production” value ([4]; SAD 225-mg cohort, 144 h, mean ± SD, placebo 17% ± 3%)?
A: The value was 49% ± 9%.

Q: And the “inhibition of CCL4” value ([4]; all SAD cohorts (5-225 mg), 1.5 h postdose)?
A: Its value is “greater than 90%”.

Q: What about the IC50 ([5]; Homo sapiens, read-out: half-maximal inhibitory concentration (IC50) for the inhibition of CCL4 release) of the same compound?
A: Its IC50 is 0.58 ng/mL (≈ 2.14 nM).

Q: And the “maximal inhibition of the target” value ([5]; estimated by PK-PD (Emax) modeling)?
A: The value was 99.4%.
